# Columns and labels:
# [1] = tested on: C. albicans hyphae; experiment: Propidium iodide membrane permeability assay, hyphal form; format: cell-based, Candida albicans SC5314
# Outline: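 Colony from YPD agar (30 °C, 24 h) grown 24 h in SD+ at 30 °C, 200 rpm, then diluted to OD600 0.1 in SD+ with 12.5 mM N-acetylglucosamine and grown 24 h at 37 °C, 200 rpm. Cells pelleted and resuspended in PPB pH 7.4, then given 12.5 μM test peptide, 7.5 μM PI, ± ZnCl2 (0.5, 1, 2 eq). Confocal imaging at 5 min, RT; PI excitation 488 nm, emission 600–700 nm.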
# [2] = Circular dichroism titration for Zn-induced dimerization/aggregation; format: physicochemical; conditions: CD, 0-50 μM Hist-5 with 250 μM ZnCl2, PPB (198 nm) or 98% TFE (222 nm), 25 °C; ellipticity linear up to 50 μM
# [3] = tested on: C. albicans; experiment: Two-dimensional broth microdilution checkerboard assay; format: cell-based, Candida albicans SC5314
# [4] = tested on: C. albicans cells; experiment: Propidium iodide membrane permeability assay, confocal microscopy, yeast form; format: cell-based, Candida albicans SC5314; conditions: for membrane disruption (PI leakage): 12.5 μM Hist-5, 7.5 μM PI, 5 min, RT, PPB
# [5] = tested on: C. albicans cells; conditions: acid form of ZQ; stated as known, no reference given; cited from earlier work
molecule,measurement,setting,value
"DSHAKRHHGYKRKFHEKHHSHRGY [Hist-5, Histatin-5]",membrane activity on hyphae (PI leakage),"[1]; 12.5 μM Hist-5, 7.5 μM PI, with Zn^2+ supplementation",protective effect against Hist-5-induced membrane disruption
same,membrane activity on hyphae (PI leakage),"[1]; 12.5 μM Hist-5 alone, 7.5 μM PI, 5 min, RT, PPB",able to permeabilize the cell membrane
same,Zn-induced peptide dimerization/aggregation,[2],dimerization/aggregation is not occurring
same,effect of Zn^2+ on fungicidal activity,[3]; Zn^2+ concentration surpassing the Hist-5 concentration (Figure S9),switched from promoting Hist-5 fungicidal activity to inhibiting it
same,effect of Zn^2+ supplementation on peptide activity,"[3]; sub-inhibitory concentrations of Hist-5, strongest at 1:2 Zn^2+ to peptide (Figure S9)",increase in peptide activity
same,membrane disruption (PI leakage),[4]; no added Zn^2+,allows leakage of PI into the cytosol
same,membrane disruption (PI leakage),[4]; one or more molar equivalents of Zn^2+,did not cause dye leakage
same,membrane disruption (PI leakage),[4]; submolar equivalents of Zn^2+,internalization of PI
"Cc1ccc(S(=O)(=O)Nc2cc(OCC(=O)O)cc3ccc(C)nc23)cc1 [ZQ, 2-methyl-8-(toluene-p-sulfonamido)-6-quinolyloxyacetic acid]",membrane permeability,[5],poor membrane permeability
"O=C(O)CN(CCN(CC(=O)O)CC(=O)O)CC(=O)O [EDTA, ethylenediaminetetraacetic acid]",PI uptake into the cytosol,"[4]; cells treated with EDTA and PI only, no peptide (Figure S14)",not observed

# Reference: publication PMC9671271 (ACS infectious diseases, 2022)
